Experimental findings from ChEMBL document CHEMBL1667823, “Design and synthesis of 4-arylpiperidinyl amide and N-arylpiperdin-3-yl-cyclopropane carboxamide derivatives as novel melatonin receptor ligands” (Bioorg Med Chem Lett, 2011) are described below.

Structures are written as SMILES.

The EC50 is the concentration giving half of the maximal effect. Broadly, the Ki is the dissociation constant of the complex between target and ligand, obtained from inhibition or displacement. As usually defined, the IC50 is the concentration that gives 50% inhibition. Usually inhibition stands for how much of the control response was suppressed. What is called Kp is the ratio of the level in a tissue or fluid to that in plasma or blood.

Series [1] in a line: Binding affinity to rat MT1 receptor expressed in CHO-Galpha16 cells assessed as Ca2+ mobilization after 20 mins by FLIPR assay. In kind it is cell-based. In a few lines: (§1)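 CHO-Galpha16 cells expressing rat MT1 or MT2, plated 24 h ahead, loaded with Fluo4-AM (1.5 final) plus pluronic acid in HBSS/20 mM HEPES/0.1% BSA pH 7.4 with 2.5 mM probenecid, 1 h at 37 °C, then washed. Ca2+ read by FLIPR. Agonist mode: 15 s baseline, compound added, 3 min read. Antagonist mode: compound preincubated 20 min at room temperature, then melatonin at EC80, 3 min read.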

A short description of series [2]: Binding affinity to rat MT2 receptor expressed in CHO-Galpha16 cells assessed as Ca2+ mobilization after 20 mins by FLIPR assay. In kind it is cell-based. In a few lines:
as §1
For orientation: Calcium flux is commonly read through the fluorescence of an indicator in the cells.

The subject of series [3] is CHO-Galpha16. Nature of the series: Intrinsic activity at rat MT1 receptor expressed in CHO-Galpha16 cells assessed as Ca2+ mobilization after 20 mins by FLIPR assay relative to ramelteon. In kind it is cell-based. Put shortly: as §1
The species named for series [4] is Rattus norvegicus. In words: Intrinsic activity at rat MT2 receptor expressed in CHO-Galpha16 cells assessed as Ca2+ mobilization after 20 mins by FLIPR assay relative to agomelatine. In kind it is cell-based. Put shortly:
as §1

Series [5] in a line: Displacement of [3H]melatonin from rat MT1 receptor expressed in CHO-Galpha16 cells. It is filed as cell-based. In a few lines: (§2)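 Rat MT1 or MT2 membranes from CHO-Galpha16 cells incubated with [3H]-melatonin (0.5 nM final, 80 Ci/mmol) in 50 mM Tris/HCl pH 7.4, 5 mM MgCl2. Nonspecific binding defined with excess melatonin. Stopped by rapid GF/B filtration with five ice-cold washes. Ki from IC50 via Cheng–Prusoff.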

A short description of series [6]: Displacement of [3H]melatonin from rat MT2 receptor expressed in CHO-Galpha16 cells. In kind it is cell-based. Put shortly: as §2
For series [7], the system named is CHO-Galpha16. Nature of the series: Inhibition of rat MT2 receptor expressed in CHO-Galpha16 cells relative to control. It is filed as cell-based. The conditions noted are these: dose or concentration not given here. In a few lines:
as §1

The test system of series [8] is CHO-Galpha16. Nature of the series: Inhibition of rat MT1 receptor expressed in CHO-Galpha16 cells relative to control. In kind it is cell-based. Further details: concentration or dose not given beside the values. The conditions noted are these: dose or concentration not given here. In a few lines:
as §1

The species entered for series [9] is Rattus norvegicus. Nature of the series: (§3) Ratio of Ki for rat MT1 to Ki for rat MT2. In a few lines:
as §2

The nature of series [10]: as §3. In a few lines:
as §2

A short description of series [11]: Agonist activity at human MT1 receptor. In kind it is functional.
A short description of series [12]: Agonist activity at human MT2 receptor. In kind it is functional.
For series [13], the system named is Liver microsomes. In words: Intrinsic clearance in human liver microsome at 1 uM by LC/MS analysis. It is filed as ADME. Put shortly: (§4)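 Compound at 1 µM incubated with liver microsomes (0.5 mg/mL protein) and an NADPH-regenerating system, sampled at 0, 5, 15, 30 and 60 min. Quenched, centrifuged supernatants analysed by LC/MS for remaining parent to estimate T1/2.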
Background: Liver microsomes are vesicles of endoplasmic reticulum, rich in cytochrome P450 enzymes.

In series [14] the test system is Liver microsomes. In words: Intrinsic clearance in rat liver microsome at 1 uM by LC/MS analysis. It is filed as ADME. Put shortly: as §4
Series [15] in a line: Drug level in rat brain at 10 mg/kg, ip after 1 hr. Also noted: dose 10 mg/kg, route intraperitoneal. In kind it is ADME, organism-based. The note with it: read-out: Drug uptake. Put shortly:
(§5)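 Rats dosed 10 mg/kg IP, with brain and plasma concentrations taken at 1 h. Vehicle varied: 20% HP-bCD, 15% Solutol, or 10% DMSO with 2.5% PEG400 in 15% Solutol. B/P is the brain-to-plasma concentration ratio.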

A short description of series [16]: Drug level in rat plasma at 10 mg/kg, ip after 1 hr. It is filed as ADME, organism-based. Also noted: dose 10 mg/kg, route intraperitoneal. The conditions noted are these: read-out: Drug uptake. In a few lines:
as §5

Series [17] can be described thus: Ratio of drug level in rat brain to plasma at 10 mg/kg, ip after 1 hr. In kind it is ADME, organism-based. Further details: dose 10 mg/kg, route intraperitoneal. In a few lines: as §5

On to `COc1cccc(N2CCC[C@@H](NC(=O)C3CC3)C2)c1`, for which the EC50 came out at 3.5 µM in series [1] and 0.093 µM in [2]. In addition, the Intrinsic activity was 30% in the series with CHO-Galpha16 [3] and 23% in the series filed under Rattus norvegicus [4]. Further, the results for the inhibition constant Ki in [5] and in [6] were 1 µM and 0.095 µM, respectively. Further, the half-maximal inhibitory concentration (IC50) in series [6] was 0.01 µM. The same molecule returned an inhibition with CHO-Galpha16 [7] of 97%.

For `COc1cc(N2CCC[C@@H](NC(=O)C3CC3)C2)ccc1Cl`, the EC50 in series [1] and in series [2] was greater than 10 µM in each case. For the same molecule, the Intrinsic activity in the series on CHO-Galpha16 [3] came out at 19%; in the series filed under Rattus norvegicus [4] it was 23%. For the same molecule, the figures for the concentration for half-maximal inhibition (IC50) in series [5] and in series [6] were 0.44 µM and 0.024 µM, respectively. The inhibition constant (Ki) is 0.13 µM in series [5] and 0.031 µM in [6]. Moreover, the inhibition in the series on CHO-Galpha16 [8] was determined as 94%; in the series with CHO-Galpha16 [7], 98%. Also, the Ratio Ki in the series filed under Rattus norvegicus [9] is 4.

On to `O=C(N[C@H]1CCCN(c2cccc(OCCO)c2)C1)C1CC1`, for which the EC50 in [1] and in series [2] was greater than 10 µM each time. The Intrinsic activity in the series on CHO-Galpha16 [3] was 3%; in the series filed under Rattus norvegicus [4], 12%. Besides, the half-inhibitory concentration (IC50) in [5] turned out to be 0.93 µM; in [6], 0.031 µM. In addition, the inhibitory constant (Ki) stood at 0.61 µM in series [5] and 0.15 µM in series [6]. The inhibition in the series with CHO-Galpha16 [8] was found to be 91%; with CHO-Galpha16 [7], 94%.

`COc1cccc(N2CCCC(NC(=O)C3CC3)C2)c1` (racemic): the EC50 in series [1] was found to be 0.0097 µM; in series [2] it was 0.0029 µM. The Intrinsic activity in the series with CHO-Galpha16 [3] stood at 85%; in the series filed under Rattus norvegicus [4], 99%. The 50% inhibitory concentration (IC50) in series [5] and in [6] was greater than 10 µM throughout. For the same molecule, the figures for the inhibitory constant (Ki) in series [5] and in series [6] were 0.015 µM and 0.0027 µM, respectively. In series [10], the Ki ratio (MT1/MT2) was determined as 5.6.

Consider `CCCC(=O)N[C@H]1CCN(c2cccc(OC)c2)C1`, for which the Ki in series [11] was 0.0037 µM; in series [12] it was 0.0026 µM.

Take `COc1cccc(C2CCN(C(=O)C3CC3)CC2)c1`: the EC50 came out at 0.065 µM in series [1] and 0.0095 µM in series [2]. The Intrinsic activity in the series with CHO-Galpha16 [3] is 41%; in the series listed under Rattus norvegicus [4] it was 74%. For the same molecule, the Ki worked out at 0.04 µM in [5] and 0.01 µM in series [6]. Besides, the figures for the clearance with Liver microsomes [13] and with Liver microsomes [14] were 29 µL/min/mg and 91 µL/min/mg, respectively. The concentration at 1 h worked out at 540 nM in [15] and 390 nM in series [16]. Moreover, the Kp at 1 h in [17] came to 1.4. The Ratio Ki in the series listed under Rattus norvegicus [9] is 4.
